Laboratory results as given in ChEMBL document CHEMBL1155326, “Design, synthesis and evaluation of 4,5-di-substituted acridone ligands with high G-quadruplex affinity and selectivity, together with low toxicity to normal cells” (Bioorg Med Chem Lett, 2009).
Activity calls are given as the source filed them. No cut-off for these calls is given here.

Tests used:
IMR-90 (Homo sapiens) = experiment: Cytotoxicity against human IMR90 cell after 72 hrs by SRB assay; settings: IMR-90, 72 h
A549 [1] = experiment: Cytotoxicity against human A549 cell after 72 hrs by SRB assay; format: functional, cell-based; settings: A549, 72 h
Nucleic Acid [2] = experiment: Binding affinity to human telomeric G4 DNA of sequence 5'-FAM-d(GGG[TTAGGG]3)-TAMRA-3' assessed as change in melting temperature by FRET DNA melting assay; format: nucleic-acid assay
Nucleic Acid [3] = experiment: Binding affinity to human Duplex DNA of sequence 5'-FAM-dTATAGCTATA-HEG-TATAGCTATA-TAMRA-3' assessed as change in melting temperature by FRET DNA melting assay; format: nucleic-acid assay
MCF7 (Homo sapiens) [4] = experiment: Cytotoxicity against human MCF7 cell after 72 hrs by SRB assay; settings: MCF7, 72 h
MCF7 [5] = experiment: Cytotoxic activity in human MCF7 cell assessed by number of scenescence cell at 35 uM after 1 week; format: functional
Procedure, shortened: (§1)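 Long-term MCF7 or A549 cultures were dosed at the start and then re-dosed three times weekly. At each re-dose the medium was discarded, cells were PBS-washed, and fresh medium plus compound was added. For staining, 1 × 10^5 cells per well were plated in medium with compound. After 24 h they were stained for senescence-associated β-galactosidase, and blue cells were counted by microscopy.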

A549 [6] = experiment: Cytotoxic activity in human A549 cell assessed by number of scenescence cell at 10 uM after 3 weeks; format: functional
Procedure, shortened: as §1

A549 [7] = experiment: Cytotoxic activity in human A549 cell assessed by number of scenescence cell at 25 uM after 4 weeks; format: functional
Procedure, shortened: as §1

MCF7 (Homo sapiens) [8] = experiment: Cytotoxicity against human MCF7 at 10 uM by assessed as population doublings SRB assay
A549 [9] = experiment: Cytotoxic activity in human A549 cell assessed by number of scenescence cell at 35 uM after 3 weeks; format: functional
Procedure, shortened: as §1

[10] = molecular target: Telomerase reverse transcriptase (Homo sapiens) (UniProt O14746); experiment: Inhibition of Telomerase by TRAP-LIG assay
MCF7 [11] = experiment: Cytotoxic activity in human MCF7 cell assessed as number of scenescence cell at 10 uM after 5 weeks; format: functional
Procedure, shortened: as §1

A549 [12] = experiment: Cytotoxic activity in human A549 cell assessed by number of scenescence cell at 35 uM after 5 weeks; format: functional
Procedure, shortened: as §1

A549 [13] = experiment: Cytotoxic activity in human A549 cell assessed by number of scenescence cell at 35 uM after 4 weeks; format: functional
Procedure, shortened: as §1

MCF7 [14] = experiment: Cytotoxic activity in human MCF7 cell assessed as number of scenescence cell at 10 uM after 3 weeks; format: functional
Procedure, shortened: as §1

A549 [15] = experiment: Cytotoxic activity in human A549 cell assessed by number of scenescence cell at 35 uM after 1 week; format: functional
Procedure, shortened: as §1

MCF7 [16] = experiment: Cytotoxic activity in human MCF7 cell assessed by number of scenescence cell at 25 uM after 3 weeks; format: functional
Procedure, shortened: as §1

A549 [17] = experiment: Cytotoxic activity in human A549 cell assessed by number of scenescence cell at 25 uM after 1 week; format: functional
Procedure, shortened: as §1

A549 [18] = experiment: Cytotoxic activity in human A549 cell assessed by number of scenescence cell at 25 uM after 5 weeks; format: functional
Procedure, shortened: as §1

A549 [19] = experiment: Cytotoxic activity in human A549 cell assessed by number of scenescence cell at 10 uM after 5 weeks; format: functional
Procedure, shortened: as §1

A549 [20] = experiment: Cytotoxic activity in human A549 cell assessed by number of scenescence cell at 10 uM after 4 weeks; format: functional
Procedure, shortened: as §1

MCF7 [21] = experiment: Cytotoxic activity in human MCF7 cell assessed by number of scenescence cell at 25 uM after 1 week; format: functional
Procedure, shortened: as §1

MCF7 [22] = experiment: Cytotoxic activity in human MCF7 cell assessed as number of scenescence cell at 10 uM after 4 weeks; format: functional
Procedure, shortened: as §1

MCF7 [23] = experiment: Cytotoxicity against human MCF7 by SRB assay; format: functional, cell-based
A549 [24] = experiment: Cytotoxic activity in human A549 cell assessed by number of scenescence cell at 10 uM after 1 weeks; format: functional
Procedure, shortened: as §1

A549 [25] = experiment: Cytotoxic activity in human A549 cell assessed by number of scenescence cell at 25 uM after 3 weeks; format: functional
Procedure, shortened: as §1

MCF7 [26] = experiment: Cytotoxic activity in human MCF7 cell assessed as number of scenescence cell at 10 uM after 1 week; format: functional
Procedure, shortened: as §1

Nucleic Acid [27] = experiment: Telomere shortening in DNA assessed by measuring telomere length after 6 weeks; format: nucleic-acid assay
MCF7 [28] = experiment: Cytotoxicity against human MCF7 cell after 72 hrs by SRB assay; format: functional, cell-based; settings: MCF7, 72 h
[29] = Cytotoxicity against human IMR90 cell after 72 hrs by SRB assay; format: cell-based; settings: IMR-90, 72 h
MCF7 [30] = experiment: Cytotoxic activity in human MCF7 cell assessed by number of scenescence cell at 15 uM after 5 weeks; format: functional
Procedure, shortened: as §1

MCF7 [31] = experiment: Cytotoxic activity in human MCF7 cell assessed by number of scenescence cell at 5 uM after 4 weeks; format: functional
Procedure, shortened: as §1

MCF7 [32] = experiment: Cytotoxic activity in human MCF7 cell assessed by number of scenescence cell at 15 uM after 4 weeks; format: functional
Procedure, shortened: as §1

MCF7 [33] = experiment: Cytotoxic activity in human MCF7 cell assessed by number of scenescence cell at 5 uM after 5 weeks; format: functional
Procedure, shortened: as §1

Sequence of Telomerase reverse transcriptase (Homo sapiens) (O14746 whole entry): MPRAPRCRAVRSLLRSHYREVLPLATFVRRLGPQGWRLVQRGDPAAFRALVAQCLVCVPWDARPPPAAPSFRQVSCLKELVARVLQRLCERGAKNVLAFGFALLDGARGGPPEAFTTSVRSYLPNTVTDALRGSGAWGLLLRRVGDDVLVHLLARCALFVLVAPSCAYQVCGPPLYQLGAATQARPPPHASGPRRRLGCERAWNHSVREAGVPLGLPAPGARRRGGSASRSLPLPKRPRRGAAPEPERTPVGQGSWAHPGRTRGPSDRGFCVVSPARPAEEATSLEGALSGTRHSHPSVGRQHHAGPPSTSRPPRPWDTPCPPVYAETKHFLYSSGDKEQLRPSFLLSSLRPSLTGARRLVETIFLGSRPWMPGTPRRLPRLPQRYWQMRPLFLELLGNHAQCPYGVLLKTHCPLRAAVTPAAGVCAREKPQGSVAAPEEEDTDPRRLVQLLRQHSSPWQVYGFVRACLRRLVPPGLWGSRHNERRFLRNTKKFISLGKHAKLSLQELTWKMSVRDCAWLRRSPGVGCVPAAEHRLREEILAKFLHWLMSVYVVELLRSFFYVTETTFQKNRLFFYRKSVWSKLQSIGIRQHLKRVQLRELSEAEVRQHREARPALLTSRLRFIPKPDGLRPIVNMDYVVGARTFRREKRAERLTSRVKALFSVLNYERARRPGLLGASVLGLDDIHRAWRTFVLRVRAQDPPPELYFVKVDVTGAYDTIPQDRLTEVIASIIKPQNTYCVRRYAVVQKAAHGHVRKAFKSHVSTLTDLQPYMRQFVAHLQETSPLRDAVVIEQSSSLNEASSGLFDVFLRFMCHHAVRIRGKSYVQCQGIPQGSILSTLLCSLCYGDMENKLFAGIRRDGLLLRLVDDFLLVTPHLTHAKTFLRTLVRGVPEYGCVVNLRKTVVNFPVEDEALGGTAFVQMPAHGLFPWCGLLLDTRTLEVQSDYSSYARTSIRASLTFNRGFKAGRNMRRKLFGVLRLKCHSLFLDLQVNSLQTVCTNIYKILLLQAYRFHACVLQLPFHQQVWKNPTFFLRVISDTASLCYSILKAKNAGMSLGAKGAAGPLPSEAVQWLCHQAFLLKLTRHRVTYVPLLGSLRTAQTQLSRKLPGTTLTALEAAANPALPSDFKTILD

O=C(Nc1ccc(NCCCN2CCCC2)cc1)c1cccc2c(=O)c3cccc(C(=O)Nc4ccc(NCCCN5CCCC5)cc4)c3[nH]c12
IC50 (IMR-90 (Homo sapiens)): > 100 µM
IC50 (A549 [1]): 66 µM
ΔTm (Nucleic Acid [2]): 33 °C
ΔTm (Nucleic Acid [3]): 2.5 °C

Cn1cc(NC(=O)c2cccc3c(=O)c4cccc(C(=O)Nc5cc(C(=O)NCCCN6CCCC6)n(C)c5)c4[nH]c23)cc1C(=O)NCCCN1CCCC1
IC50 (IMR-90 (Homo sapiens)): > 100 µM
IC50 (A549 [1]): 21 µM
ΔTm (Nucleic Acid [2]): 15 °C
ΔTm (Nucleic Acid [3]): 0 °C

O=C(CCn1ccnc1)Nc1ccc(NC(=O)c2cccc3c(=O)c4cccc(C(=O)Nc5ccc(NC(=O)CCn6ccnc6)cc5)c4[nH]c23)cc1
IC50 (IMR-90 (Homo sapiens)): > 100 µM
IC50 (A549 [1]): 19 µM
ΔTm (Nucleic Acid [2]): 15 °C
ΔTm (Nucleic Acid [3]): 0.5 °C

O=C(CCN1CCCC1)Nc1ccc(NC(=O)c2cccc3c(=O)c4ccccc4[nH]c23)cc1
IC50 (IMR-90 (Homo sapiens)): 7.5 µM
IC50 (A549 [1]): 16 µM
ΔTm (Nucleic Acid [2]): 11 °C
IC50 (MCF7 (Homo sapiens) [4]): 9 µM
ΔTm (Nucleic Acid [3]): 0.5 °C

O=C(CCNC1CCCCC1)Nc1ccc(NC(=O)c2cccc3c(=O)c4cccc(C(=O)Nc5ccc(NC(=O)CCNC6CCCCC6)cc5)c4[nH]c23)cc1
IC50 (IMR-90 (Homo sapiens)): > 100 µM
IC50 (A549 [1]): 31 µM
ΔTm (Nucleic Acid [2]): 24.5 °C
ΔTm (Nucleic Acid [3]): 0 °C

O=C(Nc1ccc(NCCCN2CCOCC2)cc1)c1cccc2c(=O)c3cccc(C(=O)Nc4ccc(NCCCN5CCOCC5)cc4)c3[nH]c12
IC50 (IMR-90 (Homo sapiens)): > 100 µM
IC50 (A549 [1]): > 100 µM
ΔTm (Nucleic Acid [2]): 20 °C
IC50 (MCF7 (Homo sapiens) [4]): > 100 µM
ΔTm (Nucleic Acid [3]): 0 °C

CN(C)CCCNc1ccc(NC(=O)c2cccc3c(=O)c4cccc(C(=O)Nc5ccc(NCCCN(C)C)cc5)c4[nH]c23)cc1
IC50 (IMR-90 (Homo sapiens)): > 100 µM
IC50 (A549 [1]): > 100 µM
ΔTm (Nucleic Acid [2]): 31 °C
ΔTm (Nucleic Acid [3]): 2.5 °C

O=C(CCN1CCOCC1)Nc1ccc(NC(=O)c2cccc3c(=O)c4cccc(C(=O)Nc5ccc(NC(=O)CCN6CCOCC6)cc5)c4[nH]c23)cc1
IC50 (IMR-90 (Homo sapiens)): > 100 µM
IC50 (A549 [1]): > 100 µM
ΔTm (Nucleic Acid [2]): 19 °C
IC50 (MCF7 (Homo sapiens) [4]): > 100 µM
ΔTm (Nucleic Acid [3]): 0 °C

O=C(CCCN1CCCC1)Nc1ccc(NC(=O)c2cccc3c(=O)c4cccc(C(=O)Nc5ccc(NC(=O)CCCN6CCCC6)cc5)c4[nH]c23)cc1
IC50 (IMR-90 (Homo sapiens)): > 100 µM
IC50 (A549 [1]): 8 µM
ΔTm (Nucleic Acid [2]): 15 °C
ΔTm (Nucleic Acid [3]): 0 °C

O=C(CCN1CCCC1)Nc1cccc(NC(=O)c2cccc3c(=O)c4cccc(C(=O)Nc5cccc(NC(=O)CCN6CCCC6)c5)c4[nH]c23)c1
Activity (MCF7 [5]): 12%
IC50 (IMR-90 (Homo sapiens)): > 100 µM
IC50 (A549 [1]): > 100 µM
Activity (A549 [6]): 12%
Activity (A549 [7]): 0%
Activity (MCF7 (Homo sapiens) [8]): 17.5
Activity (A549 [9]): 30%
Activity [10]: inactive
Activity (MCF7 [11]): 1%
Activity (A549 [12]): 0%
Activity (A549 [13]): 0%
Activity (MCF7 [14]): 3%
ΔTm (Nucleic Acid [2]): 29 °C
Activity (A549 [15]): 8%
Activity (MCF7 [16]): 25%
Activity (A549 [17]): 9%
Activity (A549 [18]): 0%
Activity (A549 [19]): 0%
Activity (A549 [20]): 0%
Activity (MCF7 [21]): 3%
Activity (MCF7 [22]): 0%
IC50 (MCF7 [23]): 84 µM
Activity (A549 [24]): 0%
Activity (A549 [25]): 21%
Activity (MCF7 [26]): 2%
Activity (Nucleic Acid [27]): inactive
ΔTm (Nucleic Acid [3]): 3 °C

O=C(CCN1CCCC1)Nc1ccc(NC(=O)c2cccc3c(=O)c4cccc(C(=O)Nc5ccc(NC(=O)CCN6CCCC6)cc5)c4[nH]c23)cc1
IC50 (IMR-90 (Homo sapiens)): > 100 µM
IC50 (A549 [1]): 16 µM
ΔTm (Nucleic Acid [2]): 34 °C
ΔTm (Nucleic Acid [3]): 2.5 °C

O=C(CN1CCCC1)Nc1ccc(NC(=O)c2cccc3c(=O)c4cccc(C(=O)Nc5ccc(NC(=O)CN6CCCC6)cc5)c4[nH]c23)cc1
IC50 (IMR-90 (Homo sapiens)): > 100 µM
IC50 (A549 [1]): > 100 µM
ΔTm (Nucleic Acid [2]): 25.5 °C
ΔTm (Nucleic Acid [3]): 0.5 °C

O=C(CCC(=O)N1CCCC1)Nc1ccc(NC(=O)c2cccc3c(=O)c4cccc(C(=O)Nc5ccc(NC(=O)CCC(=O)N6CCCC6)cc5)c4[nH]c23)cc1
IC50 (IMR-90 (Homo sapiens)): > 100 µM
IC50 (A549 [1]): 27 µM
ΔTm (Nucleic Acid [2]): 0 °C
ΔTm (Nucleic Acid [3]): 0 °C

O=C(CCN1CCCCC1)Nc1ccc(NC(=O)c2cccc3c(=O)c4cccc(C(=O)Nc5ccc(NC(=O)CCN6CCCCC6)cc5)c4[nH]c23)cc1
IC50 (IMR-90 (Homo sapiens)): > 100 µM
IC50 (A549 [1]): > 100 µM
ΔTm (Nucleic Acid [2]): 31 °C
ΔTm (Nucleic Acid [3]): 1.5 °C

O=C(CCCCN1CCCC1)Nc1ccc(NC(=O)c2cccc3c(=O)c4cccc(C(=O)Nc5ccc(NC(=O)CCCCN6CCCC6)cc5)c4[nH]c23)cc1
IC50 (A549 [1]): 43 µM
IC50 (MCF7 [28]): > 100 µM
IC50 [29]: 2 µM
ΔTm (Nucleic Acid [2]): 22.5 °C
ΔTm (Nucleic Acid [3]): 0.75 °C

CN1CCN(CCC(=O)Nc2ccc(NC(=O)c3cccc4c(=O)c5cccc(C(=O)Nc6ccc(NC(=O)CCN7CCN(C)CC7)cc6)c5[nH]c34)cc2)CC1
IC50 (IMR-90 (Homo sapiens)): > 100 µM
IC50 (A549 [1]): > 100 µM
ΔTm (Nucleic Acid [2]): 31 °C
ΔTm (Nucleic Acid [3]): 1.5 °C

CN(C)CCC(=O)Nc1ccc(NC(=O)c2cccc3c(=O)c4cccc(C(=O)Nc5ccc(NC(=O)CCN(C)C)cc5)c4[nH]c23)cc1
Activity (MCF7 [30]): 5%
IC50 (IMR-90 (Homo sapiens)): > 100 µM
IC50 (A549 [1]): 15 µM
Activity (MCF7 [31]): 2%
Activity (MCF7 [32]): 0%
Activity [10]: inactive
Activity (MCF7 [33]): 2%
ΔTm (Nucleic Acid [2]): 32 °C
Activity (Nucleic Acid [27]): inactive
ΔTm (Nucleic Acid [3]): 2.5 °C

CN(C)CCCNC(=O)c1cccc2c(=O)c3cccc(C(=O)NCCCN(C)C)c3[nH]c12
IC50 (IMR-90 (Homo sapiens)): > 100 µM
IC50 (A549 [1]): 62 µM
ΔTm (Nucleic Acid [2]): 7 °C
ΔTm (Nucleic Acid [3]): 1 °C

CN1CCN(CCCNc2ccc(NC(=O)c3cccc4c(=O)c5cccc(C(=O)Nc6ccc(NCCCN7CCN(C)CC7)cc6)c5[nH]c34)cc2)CC1
IC50 (IMR-90 (Homo sapiens)): > 100 µM
IC50 (A549 [1]): > 100 µM
ΔTm (Nucleic Acid [2]): 28 °C
ΔTm (Nucleic Acid [3]): 1.5 °C
